Reference: ChEMBL document CHEMBL4689842, “EUbOPEN Chemogenomics Library wave 1” (2021)
Values joined by “and” are separate entries in the source; they are usually repeats but may differ in a detail not shown here. Equal values may be shown once.

System: Fibroblast
Assay: Multiplex assay against human fibroblast
Type: toxicity, cell-based
Procedure, shortened: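 Hoechst33342, BioTracker Green Microtubule Cytoskeleton Dye, MitoTracker Red and Annexin V Alexa Fluor 680 were added to live cells at seeding, and imaging on a CQ1 microscope at 37°C and 5% CO2 followed compound addition. Gating by CellPathfinder machine learning separated cells into Hoechst high-intensity objects or normal cells, then normal cells into healthy, pyknosed or fragmented nuclei, then pyknosed cells into mitotic or apoptotic. Per cents of healthy-nucleus cells are reported for the tubulin, mitochondrial-mass and membrane-permeability phenotypes.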

[1] = 12 h, 1 µM, compound concentration 1 uM, replicate 1
[2] = 12 h, 1 µM, compound concentration 1 uM, replicate 2
[3] = 12 h, 10 µM, compound concentration 10 uM, replicate 1
[4] = 12 h, 10 µM, compound concentration 10 uM, replicate 2
[5] = 24 h, 1 µM, compound concentration 1 uM, replicate 1
[6] = 24 h, 1 µM, compound concentration 1 uM, replicate 2
[7] = 24 h, 10 µM, compound concentration 10 uM, replicate 1
[8] = 24 h, 10 µM, compound concentration 10 uM, replicate 2
[9] = 48 h, 10 µM, compound concentration 10 uM, replicate 1
[10] = 48 h, 10 µM, compound concentration 10 uM, replicate 2

## c1ccc(-c2oc3ncnc(NC[C@@H]4CCCO4)c3c2-c2ccccc2)cc1
[1]
  Population Apoptotic (%): 77% and 68%
  Population Fragmented Nuclei (%): 30% and 24%
  Population Healthy Nuclei (%): 49% and 53%
  Population Hoechst High Intensity Objects (%): 11% and 13%
  Population Membrane Permeable-Phenotype (%): 22% and 42%
  Population Mitochondria Different-Phenotype (%): 7% and 16%
  Population Mitotic Cells (%): 22% and 31%
  Population Normal (%): 88% and 86%
  Population Pyknosed Nuclei (%): 20% and 21%
  Total Cell Count: 123 and 267
[2]
  Population Apoptotic (%): 50% and 25%
  Population Fragmented Nuclei (%): 35% and 48%
  Population Healthy Nuclei (%): 40% and 37%
  Population Hoechst High Intensity Objects (%): 35% and 44%
  Population Membrane Permeable-Phenotype (%): 29% and 27%
  Population Mitochondria Different-Phenotype (%): 11% and 18%
  Population Mitotic Cells (%): 50% and 75%
  Population Normal (%): 64% and 55%
  Population Pyknosed Nuclei (%): 23% and 13%
  Population Tubulin-Different-Phenotype (%): 47% and 100%
  Total Cell Count: 65 and 52
[3]
  Population Apoptotic (%): 53%
  Population Fragmented Nuclei (%): 20%
  Population Healthy Nuclei (%): 41%
  Population Hoechst High Intensity Objects (%): 20%
  Population Membrane Permeable-Phenotype (%): 21%
  Population Mitochondria Different-Phenotype (%): 42%
  Population Mitotic Cells (%): 46%
  Population Normal (%): 79%
  Population Pyknosed Nuclei (%): 37%
  Population Tubulin-Different-Phenotype (%): 84%
  Total Cell Count: 99
[4]
  Population Apoptotic (%): 87%
  Population Fragmented Nuclei (%): 14%
  Population Healthy Nuclei (%): 71%
  Population Hoechst High Intensity Objects (%): 6%
  Population Membrane Permeable-Phenotype (%): 34%
  Population Mitochondria Different-Phenotype (%): 56%
  Population Mitotic Cells (%): 12%
  Population Normal (%): 93%
  Population Pyknosed Nuclei (%): 14%
  Population Tubulin-Different-Phenotype (%): 95%
  Total Cell Count: 61
[5]
  Population Apoptotic (%): 65% and 78%
  Population Fragmented Nuclei (%): 19% and 29%
  Population Healthy Nuclei (%): 59% and 57%
  Population Hoechst High Intensity Objects (%): 18% and 12%
  Population Membrane Permeable-Phenotype (%): 17% and 16%
  Population Mitotic Cells (%): 34% and 21%
  Population Normal (%): 81% and 87%
  Population Pyknosed Nuclei (%): 21% and 13%
  Total Cell Count: 254 and 121
[6]
  Population Apoptotic (%): 70% and 83%
  Population Fragmented Nuclei (%): 43% and 66%
  Population Healthy Nuclei (%): 34% and 17%
  Population Hoechst High Intensity Objects (%): 33% and 36%
  Population Membrane Permeable-Phenotype (%): 13% and 28%
  Population Mitotic Cells (%): 30% and 16%
  Population Normal (%): 66% and 63%
  Population Pyknosed Nuclei (%): 22% and 15%
  Population Tubulin-Different-Phenotype (%): 66% and 100%
  Total Cell Count: 66 and 61
[7]
  Population Apoptotic (%): 76%
  Population Fragmented Nuclei (%): 43%
  Population Healthy Nuclei (%): 39%
  Population Hoechst High Intensity Objects (%): 25%
  Population Membrane Permeable-Phenotype (%): 13%
  Population Mitochondria Different-Phenotype (%): 51%
  Population Mitotic Cells (%): 23%
  Population Normal (%): 74%
  Population Pyknosed Nuclei (%): 17%
  Population Tubulin-Different-Phenotype (%): 82%
  Total Cell Count: 99
[8]
  Population Apoptotic (%): 100%
  Population Fragmented Nuclei (%): 14%
  Population Healthy Nuclei (%): 68%
  Population Hoechst High Intensity Objects (%): 10%
  Population Membrane Permeable-Phenotype (%): 21%
  Population Mitochondria Different-Phenotype (%): 56%
  Population Mitotic Cells (%): 0%
  Population Normal (%): 90%
  Population Pyknosed Nuclei (%): 16%
  Population Tubulin-Different-Phenotype (%): 81%
  Total Cell Count: 60
[9]
  Population Apoptotic (%): 60%
  Population Fragmented Nuclei (%): 36%
  Population Healthy Nuclei (%): 51%
  Population Hoechst High Intensity Objects (%): 14%
  Population Membrane Permeable-Phenotype (%): 13%
  Population Mitochondria Different-Phenotype (%): 55%
  Population Mitotic Cells (%): 40%
  Population Normal (%): 85%
  Population Pyknosed Nuclei (%): 11%
  Population Tubulin-Different-Phenotype (%): 95%
  Total Cell Count: 98
[10]
  Population Apoptotic (%): 0%
  Population Fragmented Nuclei (%): 40%
  Population Healthy Nuclei (%): 59%
  Population Hoechst High Intensity Objects (%): 10%
  Population Membrane Permeable-Phenotype (%): 16%
  Population Mitochondria Different-Phenotype (%): 42%
  Population Mitotic Cells (%): 0%
  Population Normal (%): 89%
  Population Pyknosed Nuclei (%): 0%
  Population Tubulin-Different-Phenotype (%): 96%
  Total Cell Count: 105

## Cl.Cn1c2c(c3ccc(Cl)c(Cl)c31)C(C#N)C1(CCNCC1)NC2=O (centres undefined)
[1]
  Population Apoptotic (%): 75%
  Population Fragmented Nuclei (%): 35%
  Population Healthy Nuclei (%): 51%
  Population Hoechst High Intensity Objects (%): 11%
  Population Membrane Permeable-Phenotype (%): 8%
  Population Mitochondria Different-Phenotype (%): 2%
  Population Mitotic Cells (%): 25%
  Population Normal (%): 88%
  Population Pyknosed Nuclei (%): 13%
  Population Tubulin-Different-Phenotype (%): 6%
  Total Cell Count: 332
[2]
  Population Apoptotic (%): 50%
  Population Fragmented Nuclei (%): 59%
  Population Healthy Nuclei (%): 33%
  Population Hoechst High Intensity Objects (%): 32%
  Population Membrane Permeable-Phenotype (%): 9%
  Population Mitochondria Different-Phenotype (%): 9%
  Population Mitotic Cells (%): 50%
  Population Normal (%): 67%
  Population Pyknosed Nuclei (%): 6%
  Population Tubulin-Different-Phenotype (%): 9%
  Total Cell Count: 92
[3]
  Population Apoptotic (%): 64%
  Population Fragmented Nuclei (%): 44%
  Population Healthy Nuclei (%): 40%
  Population Hoechst High Intensity Objects (%): 19%
  Population Membrane Permeable-Phenotype (%): 8%
  Population Mitochondria Different-Phenotype (%): 6%
  Population Mitotic Cells (%): 35%
  Population Normal (%): 80%
  Population Pyknosed Nuclei (%): 14%
  Population Tubulin-Different-Phenotype (%): 37%
  Total Cell Count: 482
[4]
  Population Apoptotic (%): 40%
  Population Fragmented Nuclei (%): 48%
  Population Healthy Nuclei (%): 39%
  Population Hoechst High Intensity Objects (%): 23%
  Population Membrane Permeable-Phenotype (%): 5%
  Population Mitochondria Different-Phenotype (%): 2%
  Population Mitotic Cells (%): 60%
  Population Normal (%): 76%
  Population Pyknosed Nuclei (%): 11%
  Population Tubulin-Different-Phenotype (%): 73%
  Total Cell Count: 112
[5]
  Population Apoptotic (%): 67%
  Population Fragmented Nuclei (%): 38%
  Population Healthy Nuclei (%): 50%
  Population Hoechst High Intensity Objects (%): 15%
  Population Membrane Permeable-Phenotype (%): 4%
  Population Mitochondria Different-Phenotype (%): 3%
  Population Mitotic Cells (%): 32%
  Population Normal (%): 84%
  Population Pyknosed Nuclei (%): 10%
  Population Tubulin-Different-Phenotype (%): 4%
  Total Cell Count: 379
[6]
  Population Apoptotic (%): 0%
  Population Fragmented Nuclei (%): 67%
  Population Healthy Nuclei (%): 31%
  Population Hoechst High Intensity Objects (%): 29%
  Population Membrane Permeable-Phenotype (%): 9%
  Population Mitochondria Different-Phenotype (%): 0%
  Population Mitotic Cells (%): 100%
  Population Normal (%): 70%
  Population Pyknosed Nuclei (%): 1%
  Population Tubulin-Different-Phenotype (%): 19%
  Total Cell Count: 95
[7]
  Population Apoptotic (%): 61%
  Population Fragmented Nuclei (%): 28%
  Population Healthy Nuclei (%): 55%
  Population Hoechst High Intensity Objects (%): 37%
  Population Membrane Permeable-Phenotype (%): 6%
  Population Mitochondria Different-Phenotype (%): 10%
  Population Mitotic Cells (%): 38%
  Population Normal (%): 62%
  Population Pyknosed Nuclei (%): 15%
  Population Tubulin-Different-Phenotype (%): 38%
  Total Cell Count: 492
[8]
  Population Apoptotic (%): 87%
  Population Fragmented Nuclei (%): 42%
  Population Healthy Nuclei (%): 42%
  Population Hoechst High Intensity Objects (%): 43%
  Population Membrane Permeable-Phenotype (%): 9%
  Population Mitochondria Different-Phenotype (%): 14%
  Population Mitotic Cells (%): 12%
  Population Normal (%): 56%
  Population Pyknosed Nuclei (%): 16%
  Population Tubulin-Different-Phenotype (%): 42%
  Total Cell Count: 89
